{"source": "ChEMBL document CHEMBL1131196", "about": "“Design and synthesis of hydrazinopeptides and their evaluation as human leukocyte elastase inhibitors” (J Med Chem, 1998)", "molecules": {"B1": {"name": "Neutrophil elastase (Homo sapiens), P08246 (protein)", "chain": "MTLGRRLACLFLACVLPALLLGGTALASEIVGGRRARPHAWPFMVSLQLRGGHFCGATLIAPNFVMSAAHCVANVNVRAVRVVLGAHNLSRREPTRQVFAVQRIFENGYDPVNLLNDIVILQLNGSATINANVQVAQLPAQGRRLGNGVQCLAMGWGLLGRNRGIASVLQELNVTVVTSLCRRSNVCTLVRGRQAGVCFGDSGSPLVCNGLIHGIASFVRGGCASGLYPDAFAPVAQFVNWIDSIIQRSEDNPCPHPRDPDPASRTH"}}, "key": {"[1]": {"molecular_target": "T1, Neutrophil elastase (Homo sapiens, UniProt P08246)", "T1 sequence (P08246 whole entry)": "B1 chain", "assay": "Inhibition constant of compound measured toward human leukocyte elastase (HLE) at pH 8 and 25 degree C.", "procedure,_shortened": "(§1)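 Chromogenic p-nitroanilide substrates, with MeO-Suc-Ala-Ala-Pro-Val-pNA for HLE. Enzymes were HLE 20 nM or PPE 22 nM, with inhibitors at 25–300 µM. Assays ran in 0.05 M Hepes pH 8.0 with 10% v/v DMSO at 25 °C, monitoring p-nitroaniline release continuously at 405 nm. Initial rates were fit to competitive inhibition. Ki came from a linear plot of Km(app)/Vm vs [I]; reversibility was checked by buffer exchange.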"}, "[2]": {"molecular_target": "Pancreatic elastase (Sus scrofa, UniProt P08419+P00772)", "assay": "Inhibition constant of compound measured toward porcine Pancreatic elastase at pH 8 and 25 degree C.", "format": "protein assay", "procedure,_shortened": "as §1"}, "[3]": {"assay": "The catalytic efficiency is the ratio of kcat to that of Km.", "procedure,_shortened": "(§2)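 HLE at 200 nM, in 0.05 M Hepes pH 8.0 with 10% v/v DMSO and no NaCl, at 25 °C. Hydrolysis was read either by absorbance at 250 nm (substrate 5–50 µM) or by C8 reverse-phase HPLC (substrate 5–20 µM). For HPLC, products at 2–5 min were quantified against a Z-Ala-Ala-Pro-Val calibration. kcat and Km came from least-squares Michaelis fits. For HPLC, kcat/Km came from the linearized rate below Km.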"}, "[4]": {"molecular_target": "T2, Neutrophil elastase (Homo sapiens) (UniProt P08246)", "T2 sequence (whole entry)": "B1 chain", "assay": "(§3) Kinetic parameter was calculated by Michaelis equation catalyzed by Leukocyte elastase at 25 degree C and pH 8.", "procedure,_shortened": "as §2"}, "[5]": {"substrate": "CC(C)NC(=O)[C@H](C)NC(=O)[C@H](C)NNC(=O)[C@@H](NC(=O)[C@H]1CCCN1C(=O)[C@H](C)NC(=O)[C@H](C)NC(=O)OCc1ccccc1)C(C)C", "assay": "as §3", "procedure,_shortened": "as §2"}, "[6]": {"substrate": "CC(C)NC(=O)[C@H](C)NC(=O)[C@H](C)NC(=O)[C@@H](NC(=O)[C@H]1CCCN1C(=O)[C@H](C)NC(=O)[C@H](C)NC(=O)OCc1ccccc1)C(C)C", "assay": "as §3", "procedure,_shortened": "as §2"}}, "note": "Numbered stars: 1 amine (or outer) side, 2 acyl side, 3 side chain; on linkers, the order of the positions; unused ones are H or OH. Square brackets hold non-standard residues; d marks the D form. Peptide text beside a SMILES is read from it. * marks the point of attachment. X1 = O=C([C@H]1CCCN1N[*:1])[*:2]; Cbz = O=C(OCc1ccccc1)*; NHiPr = CC(C)N*", "data": [{"molecule": "CC(C)NC(=O)[C@H](C)NC(=O)[C@H](C)NC(=O)[C@@H](NNC(=O)[C@H]1CCCN1C(=O)[C@H](C)NC(=O)[C@H](C)NC(=O)OCc1ccccc1)C(C)C", "values": [{"measurement": "Ki", "setting": "[1]", "result": 595, "unit": "µM"}, {"measurement": "Ki", "setting": "[2]", "result": 397, "unit": "µM"}]}, {"molecule": "CC(C)NC(=O)[C@H](C)NC(=O)[C@H](C)NC(=O)[C@@H](NC(=O)[C@H]1CCCN1NC(=O)[C@H](C)NC(=O)[C@H](C)NC(=O)OCc1ccccc1)C(C)C", "note": "(Cbz-AA[X1]VAA-NHiPr)", "values": [{"measurement": "Ki", "setting": "[1]", "result": 65, "unit": "µM"}, {"measurement": "Ki", "setting": "[2]", "result": 146, "unit": "µM"}]}, {"molecule": "CC(C)NC(=O)[C@H](C)NC(=O)[C@H](C)NC(=O)[C@@H](NC(=O)[C@H]1CCCN1C(=O)[C@H](C)NC(=O)[C@H](C)NC(=O)OCc1ccccc1)C(C)C", "values": [{"measurement": "k cat/Km", "setting": "[3]", "result": 6780, "unit": "M⁻¹ s⁻¹"}, {"measurement": "k cat", "setting": "[4]", "result": 0.88, "unit": "s⁻¹"}]}, {"molecule": "CC(C)NC(=O)[C@H](C)NC(=O)[C@H](C)NNC(=O)[C@@H](NC(=O)[C@H]1CCCN1C(=O)[C@H](C)NC(=O)[C@H](C)NC(=O)OCc1ccccc1)C(C)C", "values": [{"measurement": "k cat/Km", "setting": "[3]", "result": 3150, "unit": "M⁻¹ s⁻¹"}, {"measurement": "k cat", "setting": "[4]", "result": 2.24, "unit": "s⁻¹"}]}, {"molecule": "B1", "values": [{"measurement": "Km", "setting": "[5]", "result": 712, "unit": "µM"}, {"measurement": "Km", "setting": "[6]", "result": 131, "unit": "µM"}]}]}
